Most compounds without a hit are left out; they make up all but 2.3% or so of the library.
TRPC4 agonist – TRPC4 (mouse) channel activation; HEK293 TRPC4beta/mu-opioid, Fluo4 calcium fluorescence; active compounds read high; actives 0.49% (n = 310,000); B-score at 10 µM; AID 2237;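 active = B-score above 5 SD of library B-scores, and initial fluorescence ratio not above library mean plus 5 SD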;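 also: positive B-score marks a calcium rise read as TRPC4 activation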
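system = HEK293 cells stably co-expressing mouse TRPC4beta and mu-opioid receptor | schedule = Fluo4 dye loading 45 min at room temperature, 110 s recording | measure = B-scored integrated calcium fluorescence ratio | signal = Fluo4 calcium-sensitive dye fluorescence, kinetic, 1 Hz baseline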
TRPC4 potent – allosteric potentiators of mouse TRPC4 channel; HEK293 TRPC4beta/mu-opioid, DAMGO EC20, Fluo-4 Ca2+ flux; active compounds read high; actives 0.42% (n = 310,000); Q9QUQ5; B-score at 10 µM; AID 2227;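 active = B-score of calcium response area above 5 SD of library B-scores, with initial fluorescence ratio within 5 SD of library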;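 also: B-score of integrated fluorescence ratio over time as area under calcium response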
TRPC6 inh – inhibitors of mouse TRPC6 channel. actives 1.1% (n = 310,000). Q61143. B-score at 10 µM. HEK293-TRPC6, membrane potential dye, ACh-evoked depolarization; active compounds read low;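 active = B-score under library mean minus 3 SD, initial fluorescence not abnormally high, positive integrated signal ratio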;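 also: B-score derived from integrated fluorescence ratio over the kinetic read; more negative B-score means stronger inhibition of depolarization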
Target sequence (Q61143 whole entry, looked up): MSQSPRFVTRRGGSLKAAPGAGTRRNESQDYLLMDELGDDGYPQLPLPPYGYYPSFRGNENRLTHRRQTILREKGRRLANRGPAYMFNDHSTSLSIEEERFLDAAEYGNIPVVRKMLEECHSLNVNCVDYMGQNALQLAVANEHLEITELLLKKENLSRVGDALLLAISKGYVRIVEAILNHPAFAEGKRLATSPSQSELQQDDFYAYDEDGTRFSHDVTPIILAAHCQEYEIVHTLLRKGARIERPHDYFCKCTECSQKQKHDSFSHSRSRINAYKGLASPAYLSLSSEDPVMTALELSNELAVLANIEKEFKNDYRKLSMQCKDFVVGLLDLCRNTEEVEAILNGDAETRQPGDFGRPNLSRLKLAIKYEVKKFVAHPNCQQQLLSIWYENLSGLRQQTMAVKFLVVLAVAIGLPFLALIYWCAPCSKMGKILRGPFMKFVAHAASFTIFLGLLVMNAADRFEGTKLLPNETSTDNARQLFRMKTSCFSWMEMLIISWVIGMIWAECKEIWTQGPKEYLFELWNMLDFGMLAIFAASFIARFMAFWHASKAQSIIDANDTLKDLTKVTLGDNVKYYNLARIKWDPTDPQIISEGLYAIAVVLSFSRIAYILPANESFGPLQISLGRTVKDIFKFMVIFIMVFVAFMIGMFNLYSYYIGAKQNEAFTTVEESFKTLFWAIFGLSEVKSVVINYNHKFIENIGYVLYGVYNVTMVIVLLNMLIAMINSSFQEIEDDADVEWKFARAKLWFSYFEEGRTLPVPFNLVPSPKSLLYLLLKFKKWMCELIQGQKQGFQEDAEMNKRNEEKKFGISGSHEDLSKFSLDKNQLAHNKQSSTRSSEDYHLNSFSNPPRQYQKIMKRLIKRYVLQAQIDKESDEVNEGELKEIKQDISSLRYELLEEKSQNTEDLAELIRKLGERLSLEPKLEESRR
TRPC4 block – blocks the mouse TRPC4 cation channel; HEK293 TRPC4beta/mu-opioid, DAMGO-evoked Fluo4 calcium flux; active compounds read low; B-score at 10 µM; actives 0.39% (n = 300,000);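 active = B-score over 3 SD under the library average, no early fluorescence shift, positive overall ratio signal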
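Assay system: Stable TRPC4beta/mu-opioid receptor HEK293 cells | Reagent: DAMGO in two steps, submaximal then maximal | Compound dosing: Single concentration per test compound | Signal: Fluo4 Ca2+ flux fluorescence | Evaluation: Per-well B score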
TRPC6 activator – activates the mouse TRPC6 cation channel; Q61143; HEK293-TRPC6 membrane potential dye fluorescence; active compounds read high; B-score at 10 µM; actives 0.13% (n = 310,000);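 active = B-score of the integrated fluorescence ratio above library mean plus 3 SD, and starting fluorescence ratio within library mean plus 5 SD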;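 also: higher score means more depolarization so channel activation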
TRPC4 sel inh 2 – second selectivity test of TRPC6 inhibitors: effect on mouse TRPC4; HEK293 TRPC4/MOR, membrane potential dye fluorescence; channel activated by saturating DAMGO dose; AID 2776; shares compounds with TRPC6 inh; actives 42% (n = 920); inhibition, % at 10 µM;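 active = compounds whose fluorescence signal differed from control wells by over 3 SD, either direction, in both duplicate plates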
TRPC4 spec – mouse TRPC4 off-target activity of TRPC6 inhibitors. HEK293 TRPC4/mu-opioid, membrane potential fluorescence. actives 61% (n = 920). shares compounds with TRPC6 inh. AID 2777. activity change, negative = inhibition, % at 10 µM;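 active = rise or fall in signal beyond 3 SD of buffer-only wells in both replicate plates, either sign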;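 also: integrated kinetic ratio of fluorescence range over baseline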
HEK293 MPD ctr 2-1 – parental HEK293 nonspecific activity of TRPC6 inhibitors, second screen; shares compounds with TRPC6 inh; parental HEK293 membrane potential dye fluorescence; maximal acetylcholine challenge after compound addition; signal change vs control, % at 10 µM; actives 31% (n = 920); AID 2779;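 active = membrane potential signal moving either way by over 3 SD of the maximum-effect control, in both duplicate plates, meaning non-specific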
HEK293 MPD ctr-1 – counter-screen for TRPC6 inhibitors: effect in parental HEK293 cells. membrane potential signal change, % at 10 µM. shares compounds with TRPC6 inh. actives 60% (n = 920). parental HEK293 membrane potential dye fluorescence;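 active = membrane potential signal shifting up or down by more than 3 SD of buffer-only wells, on both duplicate plates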
HEK293 MPD ctr-2 – counter-screen for TRPC6 modulators: effect in parental HEK293 cells | shares compounds with TRPC6 inh | membrane potential dye fluorescence | membrane potential signal change, % at 10 µM | actives 51% (n = 2,400) | AID 488924;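 active = membrane potential signal moves up or down beyond 5 SD from buffer-only wells, on both duplicate plates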
HEK293 MPD ctr 2-2 – second check of TRPC6 modulator effects in parental HEK293 cells; inhibition, % at 10 µM; actives 14% (n = 2,400); membrane potential dye fluorescence; after compound, maximal acetylcholine stimulation; shares compounds with TRPC6 inh;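 active = membrane potential signal drops by more than 5 SD from the mean control signal, in both duplicate plates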;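 also: plate controls were acetylcholine ECmax control wells for no effect and buffer only wells for full effect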
TRPC4 ctr mod – mouse TRPC4 off-target activity of TRPC6 modulators; shares compounds with TRPC6 inh; HEK293 TRPC4/mu-opioid, membrane potential fluorescence; percent change from control (negative = decrease, positive = increase), % at 10 µM; actives 69% (n = 2,400); AID 488927;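 active = membrane potential signal moved up or down beyond 5 SD of buffer control wells, in both duplicate plates, actives on both sides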;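 also: plate controls were assay buffer wells for no effect and DAMGO maximal-effect wells for full effect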
TRPC4/MOR inh 2 – second selectivity test of TRPC6 modulators against mouse TRPC4. HEK293 TRPC4/mu-opioid, membrane potential dye fluorescence; stimulated with maximal-effect DAMGO. inhibition, % at 10 µM. shares compounds with TRPC6 inh. actives 55% (n = 2,400);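 active = drop in membrane potential signal beyond 5 SD of the control wells in both duplicate plates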;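 also: TRPC4 counter screen for TRPC6 hits run under conditions tuned for TRPC6 not TRPC4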
TRPC6 inh conf – mouse TRPC6 inhibitor confirmation; shares compounds with TRPC6 inh; HEK293-TRPC6, membrane potential dye, ACh-evoked depolarization; inhibition, % at 10 µM; actives 43% (n = 3,300);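 active = fluorescence ratio falls more than 5 SD below the full-stimulation control mean, in both duplicate runs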;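 also: integrated fluorescence ratio of peak minus minimum over baseline after agonist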
TRPC6 act conf – mouse TRPC6 activator confirmation. HEK293-TRPC6 membrane potential dye fluorescence, FDSS. shares compounds with TRPC6 inh. actives 11% (n = 2,800). activation, % at 10 µM;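 active = ratio signal rise beyond 5 SD above unstimulated control wells' mean, seen in both duplicate runs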;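 also: plate controls were buffer EC0 wells for no effect and acetylcholine ECmax response for full effect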
The depositor's hits bear a star; i = inactive; . = no result given; + = active, no number.

SMILES	TRPC4 agonist	TRPC4 potent	TRPC6 inh	TRPC4 block	TRPC6 activator	HEK293 MPD ctr-2	HEK293 MPD ctr 2-2	TRPC4 ctr mod	TRPC4/MOR inh 2	TRPC6 inh conf	TRPC6 act conf	others
O=C(CSc1n[nH]c(-c2cccs2)n1)NCc1cccs1	i	i	-6.81*	i	i	.	.	.	.	i	i	TRPC4 sel inh 2=i;TRPC4 spec=i;HEK293 MPD ctr 2-1=i;HEK293 MPD ctr-1=i
Cc1cc(=O)oc2c3c4c(cc12)OCCN4CCC3	i	i	i	i	i	.	.	.	.	.	.
COc1ccc(OC)c(Nc2cc(C)nc3ccc(C)cc23)c1	i	i	-7.48*	-6*	i	.	.	.	.	66.9%*	i	TRPC4 sel inh 2=52.5%*;TRPC4 spec=-14.5%*;HEK293 MPD ctr 2-1=i;HEK293 MPD ctr-1=-239.0%*
O=C(Nc1sc2c(c1C(=O)NCCCO)CCCC2)c1ccccc1	i	i	i	i	i	.	.	.	.	.	.
CCN1CCCc2cc(CN(CCN3CCOCC3)C(=O)Nc3ccc(C)c(C)c3)ccc21	i	i	-5.02*	i	i	i	i	i	41.0%*	i	i
CCOC(=O)c1cnc2ccc(OC)cc2c1Nc1ccc2c(c1)OCCO2	i	i	-7.5*	i	i	.	.	.	.	i	i	TRPC4 sel inh 2=i;TRPC4 spec=-14.1%*;HEK293 MPD ctr 2-1=i;HEK293 MPD ctr-1=-292.0%*
COc1cc(OC)c(C(=O)N(CCc2ccccc2)Cc2ccccc2)cc1OC	i	i	-6.89*	i	i	.	.	.	.	i	i	TRPC4 sel inh 2=i;TRPC4 spec=15.5%*;HEK293 MPD ctr 2-1=i;HEK293 MPD ctr-1=9.0%*
O=C(O)c1ccc(-c2ccc(/C=c3/sc4nc5ccccc5n4c3=O)o2)cc1Cl	58*	15*	i	i	32.3*	560.0%*	i	112.5%*	i	i	82.0%*
COc1ccc(-n2c(SCCNCCO)nc3sc4c(c3c2=O)CCCC4)cc1	i	i	-5.15*	i	i	-142.0%*	i	-34.5%*	74.0%*	51.5%*	i
c1ccc(-c2nc3c(ccc4ccccc43)[nH]2)nc1	i	i	-6.24*	i	i	i	i	-9.0%*	28.0%*	i	i
OCCNc1c2ccccc2nc2ccccc12	i	i	-9.52*	i	i	-233.0%*	i	-37.5%*	46.0%*	56.0%*	i
COc1ccc(OC)c(Cc2nnc(CCC(=O)NC3CCCCC3)o2)c1	i	i	i	i	i	.	.	.	.	.	.
CS(=O)(=O)N(CC(=O)Nc1ccc2c(c1)OCO2)Cc1ccccc1	i	i	i	i	i	.	.	.	.	.	.
O=C(Nc1cccc(F)c1)C1CCN(C(=O)c2ccccc2Cl)CC1	i	i	i	i	i	.	.	.	.	.	.
Cc1c(NC(=O)C(C)N2C(=O)NC3(CCC(C)CC3)C2=O)c(=O)n(-c2ccccc2)n1C (stereo unspecified)	i	i	i	i	i	.	.	.	.	.	.
CCN(CC)CCn1nc2c3c(cccc3c1=O)-c1ccccc1-2	i	i	-5.82*	i	i	-77.5%*	i	-17.5%*	55.0%*	39.5%*	i
O=C(NNC(=S)Nc1ccccc1)c1cccs1	i	i	i	i	i	.	.	.	.	.	.
CC(=O)[C@@]1(O)C(C)CC2C3C=C(C)C4=Cc5c(cnn5-c5ccccc5)C[C@]4(C)C3C(O)C[C@@]21C (stereo partly specified)	i	i	-6.44*	i	i	i	i	i	i	i	.
CCCNC(=O)Cn1c(=O)/c(=C\c2ccc(-c3ccc([N+](=O)[O-])cc3)o2)s/c1=C\C(=O)C(C)(C)C	i	i	i	i	32.5*	977.5%*	i	274.0%*	i	i	281.0%*
O=C(CN1CCCC1)Nc1c2c(nc3ccccc13)N(Cc1ccccc1)CC2	i	i	-6.1*	i	i	-311.5%*	i	-49.0%*	62.5%*	46.0%*	i
Cc1cccc(-n2cnc(C(=O)NC3CCCCCC3)c2)n1	i	i	-6.03*	i	i	i	i	9.0%*	i	i	i
O=C(/C=C1\NCC2c3ccccc3CCN2C1=O)c1ccccc1 (stereo unspecified)	i	i	-6.07*	i	i	171.0%*	i	13.5%*	i	72.0%*	.
CCCn1c2ccccc2c2cnn(CC(=O)N3CCN(C4CCCCC4)CC3)c(=O)c21	i	i	i	i	14.7*	317.5%*	i	56.0%*	i	i	106.5%*
O=C(/C=C/c1cn(CC(O)CN2CCCCC2)c2ccccc12)c1ccccc1 (stereo unspecified)	i	i	-6.38*	i	i	294.0%*	i	i	84.0%*	73.5%*	.
CCCC(=O)Nc1ccc(C(=O)NNC(=S)NC(=O)c2cccs2)cc1	i	i	i	i	i	.	.	.	.	.	.

Screens from PubChem BioAssay.
